Data from ChEMBL document CHEMBL3124843, “Synthesis, cytostatic, antimicrobial, and anti-HCV activity of 6-substituted 7-(het)aryl-7-deazapurine ribonucleosides” (J Med Chem, 2014).
Calls of active or inactive are those of the source. The rule behind the calls is not given here.

Tests used:
[1] = Antiproliferative activity against human HeLaS3 cells after 72 hrs by XTT assay; assay type: functional, cell-based; details: HeLa S3, 72 h
Method in brief: (§1)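 Antiproliferative test on HL-60 promyelocytic leukemia and HeLa S3 cervical carcinoma cells growing in liquid suspension.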

Staphylococcus aureus [2] = assay: Antibacterial activity against Staphylococcus aureus CCM 3953 after 24 hrs; assay type: functional, organism-based
Staphylococcus aureus [3] = assay: Antibacterial activity against methicillin-resistant Staphylococcus aureus MRSA 4591 after 24 hrs; assay type: functional, organism-based
K562 [4] = assay: Cytostatic activity against paclitaxel-resistant human K562 cells after 72 hrs by MTT assay; assay type: functional, cell-based; details: K562, 72 h
Method in brief: (§2)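 IC50 is the concentration that cuts cell growth by 50%, read by quantitative metabolic MTT staining after a 3-day treatment. The resistant sublines were made by raising the concentration of the cytotoxic drug step by step. CEM-DNR-bulk (daunorubicin-selected) stably overexpresses mrp-1. K562-TAX (paclitaxel-selected) expresses only mdr-1. HCT116p53−/− carries null p53 alleles. BJ and MRC-5 are nonmalignant fibroblasts.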

HepG2 = assay: Antiproliferative activity against human HepG2 cells after 72 hrs by XTT assay; assay type: functional, cell-based; details: HepG2, 72 h
[5] = Cytotoxicity against human HuH7 cells infected with Hepatitis C virus subtype 2a; assay type: cell-based, Huh-7
Hepatitis C virus [6] = assay: Antiviral activity against Hepatitis C virus subtype 1b infected in human HuH7 cells; assay type: functional, organism-based, Hepacivirus hominis; details: genotype 1b, Huh-7
Pseudomonas aeruginosa [7] = assay: Antibacterial activity against Pseudomonas aeruginosa CCM 3955 after 24 hrs; assay type: functional, organism-based
Escherichia coli [8] = assay: Antibacterial activity against Escherichia coli CCM 3954 after 24 hrs; assay type: functional, organism-based
Enterococcus faecalis = assay: Antibacterial activity against Enterococcus faecalis CCM 4224 after 24 hrs; assay type: functional, organism-based
MRC5 = assay: Cytostatic activity against human MRC5 cells after 72 hrs by MTT assay; assay type: ADME, cell-based; details: MRC5, 72 h; method in brief: as §2
[9] = system: Staphylococcus haemolyticus; assay: Antibacterial activity against methicillin-resistant Staphylococcus haemolyticus A/16568 after 24 hrs; assay type: functional, organism-based
BJ = assay: Cytostatic activity against human BJ cells after 72 hrs by MTT assay; assay type: ADME, cell-based; method in brief: as §2
A549 = assay: Cytostatic activity against human A549 cells after 72 hrs by MTT assay; assay type: functional, cell-based; details: A549, 72 h; method in brief: as §2
[10] = Cytotoxicity against human HuH7 cells infected with Hepatitis C virus subtype 1b; assay type: cell-based, Huh-7
Hepatitis C virus [11] = assay: Antiviral activity against Hepatitis C virus subtype 2a infected in human HuH7 cells; assay type: functional, organism-based, Hepacivirus hominis; details: genotype 2a, Huh-7
[12] = Cytostatic activity against human CEM-DNR-bulk cells after 72 hrs by MTT assay; assay type: functional, cell-based; method in brief: as §2
Candida tropicalis = assay: Antifungal activity against Candida tropicalis after 48 hrs; assay type: functional, organism-based
Escherichia coli [13] = assay: Antibacterial activity against multi-resistant Escherichia coli C/16702 after 24 hrs; assay type: functional, organism-based
Pseudomonas aeruginosa [14] = assay: Antibacterial activity against multi-resistant Pseudomonas aeruginosa A/16575 after 24 hrs; assay type: functional, organism-based
HCT-116 [15] = assay: Cytostatic activity against human HCT116 cells after 72 hrs by MTT assay; assay type: functional, cell-based; details: HCT-116, 72 h; method in brief: as §2
Candida albicans = assay: Antifungal activity against Candida albicans after 48 hrs; assay type: functional, organism-based
CCRF-CEM = assay: Cytostatic activity against human CCRF-CEM cells after 72 hrs by MTT assay; assay type: functional, cell-based; method in brief: as §2
HL-60 = assay: Antiproliferative activity against human HL60 cells after 72 hrs by XTT assay; assay type: functional, cell-based; details: HL-60, 72 h; method in brief: as §1
Candida parapsilosis = assay: Antifungal activity against Candida parapsilosis after 48 hrs; assay type: functional, organism-based
K562 [16] = assay: Cytostatic activity against human K562 cells after 72 hrs by MTT assay; assay type: functional, cell-based; details: K562, 72 h; method in brief: as §2
Pichia kudriavzevii = assay: Antifungal activity against Candida crusei after 48 hrs; assay type: functional, organism-based
HCT-116 [17] = assay: Cytostatic activity against p53-deficient human HCT116 cells after 72 hrs by MTT assay; assay type: functional, cell-based; details: HCT-116, 72 h; method in brief: as §2

Row | SMILES | IC50 [1] | Activity (Staphylococcus aureus [2]) | Activity (Staphylococcus aureus [3]) | IC50 (K562 [4]) | IC50 (HepG2) | CC50 [5] | EC50 (Hepatitis C virus [6]) | Activity (Pseudomonas aeruginosa [7]) | Activity (Escherichia coli [8]) | Activity (Enterococcus faecalis) | IC50 (MRC5) | Activity [9] | IC50 (BJ) | IC50 (A549) | CC50 [10] | EC50 (Hepatitis C virus [11]) | IC50 [12] | Activity (Candida tropicalis) | Activity (Escherichia coli [13]) | Activity (Pseudomonas aeruginosa [14]) | further results
1 | CSc1ncnc2c1ccn2[C@@H]1O[C@H](CO)[C@@H](O)[C@H]1O | 11.9 µM | inactive | inactive | 0.1 µM | > 20 µM | > 44 µM | 29.9 µM | inactive | inactive | inactive | > 100 µM | inactive | > 100 µM | > 20 µM | > 44 µM | > 44 µM | 3.61 µM | inactive | inactive | inactive | IC50 (HCT-116 [15]): > 20 µM; Activity (Candida albicans): inactive; IC50 (CCRF-CEM): > 20 µM; IC50 (HL-60): 7.19 µM; Activity (Candida parapsilosis): inactive; IC50 (K562 [16]): > 20 µM; Activity (Pichia kudriavzevii): inactive; IC50 (HCT-116 [17]): > 20 µM
2 | Cc1ncnc2c1c(I)cn2[C@@H]1O[C@H](CO)[C@@H](O)[C@H]1O | 4.08 µM | inactive | inactive | > 20 µM | 3.46 µM | 13.8 µM | 2.16 µM | inactive | inactive | inactive | 13.3 µM | inactive | > 100 µM | 12.2 µM | 20.9 µM | 8.75 µM | 12.6 µM | inactive | inactive | inactive | IC50 (HCT-116 [15]): 4.72 µM; Activity (Candida albicans): inactive; IC50 (CCRF-CEM): 5.48 µM; IC50 (HL-60): 2.65 µM; Activity (Candida parapsilosis): inactive; IC50 (K562 [16]): 17.8 µM; Activity (Pichia kudriavzevii): inactive; IC50 (HCT-116 [17]): 7.57 µM
3 | C#Cc1cn([C@@H]2O[C@H](CO)[C@@H](O)[C@H]2O)c2ncnc(C)c12 | 14.7 µM | inactive | inactive | 0.11 µM | 0.29 µM | > 44 µM | 0.23 µM | inactive | inactive | inactive | 1.44 µM | inactive | 0.05 µM | 19.2 µM | > 44 µM | 21.6 µM | 0.16 µM | inactive | inactive | inactive | IC50 (HCT-116 [15]): > 20 µM; Activity (Candida albicans): inactive; IC50 (CCRF-CEM): 5.6 µM; IC50 (HL-60): 1.11 µM; Activity (Candida parapsilosis): inactive; IC50 (K562 [16]): 6.92 µM; Activity (Pichia kudriavzevii): inactive; IC50 (HCT-116 [17]): > 20 µM
4 | Cc1nc(N)c2c(-c3ccsc3)cn([C@@H]3O[C@H](CO)[C@@H](O)[C@H]3O)c2n1 | > 20 µM | inactive | inactive | > 20 µM | > 20 µM | > 44 µM | 28.7 µM | inactive | inactive | inactive | > 100 µM | inactive | > 100 µM | > 20 µM | > 44 µM | > 44 µM | > 20 µM | inactive | inactive | inactive | IC50 (HCT-116 [15]): > 20 µM; Activity (Candida albicans): inactive; IC50 (CCRF-CEM): > 20 µM; IC50 (HL-60): > 20 µM; Activity (Candida parapsilosis): inactive; IC50 (K562 [16]): > 20 µM; Activity (Pichia kudriavzevii): inactive; IC50 (HCT-116 [17]): > 20 µM
5 | C#Cc1cn([C@@H]2O[C@H](CO)[C@@H](O)[C@H]2O)c2ncnc(NC)c12 | > 20 µM | inactive | inactive | 1.38 µM | > 15 µM | > 44 µM | 0.35 µM | inactive | inactive | inactive | > 100 µM | inactive | 86 µM | > 20 µM | > 44 µM | > 44 µM | 18.5 µM | inactive | inactive | inactive | IC50 (HCT-116 [15]): > 20 µM; Activity (Candida albicans): inactive; IC50 (CCRF-CEM): > 20 µM; IC50 (HL-60): 9.06 µM; Activity (Candida parapsilosis): inactive; IC50 (K562 [16]): > 20 µM; Activity (Pichia kudriavzevii): inactive; IC50 (HCT-116 [17]): > 20 µM
6 | CNc1ncnc2c1c(-c1ccsc1)cn2[C@@H]1O[C@H](CO)[C@@H](O)[C@H]1O | > 20 µM | inactive | inactive | > 20 µM | > 20 µM | > 44 µM | > 44 µM | inactive | inactive | inactive | > 100 µM | inactive | > 100 µM | > 20 µM | > 44 µM | > 44 µM | > 20 µM | inactive | inactive | inactive | IC50 (HCT-116 [15]): > 20 µM; Activity (Candida albicans): inactive; IC50 (CCRF-CEM): > 20 µM; IC50 (HL-60): > 20 µM; Activity (Candida parapsilosis): inactive; IC50 (K562 [16]): > 20 µM; Activity (Pichia kudriavzevii): inactive; IC50 (HCT-116 [17]): > 20 µM
